This is an account of results in ChEMBL document CHEMBL4020721 (Eur J Med Chem, 2017).

One series addresses T1, CYP1A2 (Homo sapiens, UniProt P05177).
T1 sequence (P05177 whole entry): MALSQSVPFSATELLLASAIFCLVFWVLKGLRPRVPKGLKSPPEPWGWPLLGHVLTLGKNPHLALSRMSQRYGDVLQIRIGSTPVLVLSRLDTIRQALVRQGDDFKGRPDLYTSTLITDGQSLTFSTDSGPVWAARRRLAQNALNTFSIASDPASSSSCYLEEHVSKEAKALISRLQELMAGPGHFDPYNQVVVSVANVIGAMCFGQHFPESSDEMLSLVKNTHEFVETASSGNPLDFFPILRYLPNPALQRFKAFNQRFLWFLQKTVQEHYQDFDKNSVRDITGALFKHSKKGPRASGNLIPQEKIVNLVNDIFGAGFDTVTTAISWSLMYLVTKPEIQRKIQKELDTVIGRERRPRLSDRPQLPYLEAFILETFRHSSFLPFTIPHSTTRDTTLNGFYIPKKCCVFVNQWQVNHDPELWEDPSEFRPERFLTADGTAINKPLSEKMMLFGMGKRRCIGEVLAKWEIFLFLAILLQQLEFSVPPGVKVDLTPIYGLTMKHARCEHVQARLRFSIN
In words: Reversible inhibition of CYP1A2 in human liver microsomes at 10 uM after 20 mins in presence of NADPH by LC-MS/MS analysis. It counts as ADME. (In general: Liver microsomes are vesicles of endoplasmic reticulum, rich in cytochrome P450 enzymes.)

Series [1] in a line: Cmax in Sprague-Dawley rat plasma at 6 mg/kg, po by UPLC-MS/MS analysis. In kind it is ADME, organism-based. Also on record: dose 6 mg/kg, route oral. The procedure, abridged: (§1)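 Male Sprague-Dawley rats (180-220 g) were fasted overnight with free access to water. Dosing was intravenous (n=2) or oral at 6 mg/kg (n=3). Heparinized blood was drawn from 0 to 1440 min. Plasma was frozen at -20°C, then precipitated with acetonitrile containing internal standard, centrifuged and analysed by UPLC-MS/MS.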

Series [2] addresses Hepatocyte growth factor receptor (Homo sapiens, UniProt P08581). In words: Inhibition of c-MET (unknown origin) using TK substrate-biotin peptide as substrate preincubated for 5 to 10 mins followed by ATP addition measured after 30 mins by HTRF assay.
For series [3], the target named is Receptor tyrosine-protein kinase erbB-4 (Homo sapiens, UniProt Q15303). The experiment in a line: Inhibition of ERBB4 (unknown origin) using FAM-labeled peptide as substrate preincubated for 5 to 10 mins followed by substrate/ATP addition measured after 30 to 60 mins by mobility shift assay. The essentials:
(§2)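 Caliper mobility-shift assay with FAM-labeled peptide substrate. Buffer: 50 mM HEPES pH 7.5, 0.0015% Brij-35, 10 mM MgCl2, 2 mM DTT, with kinase-specific enzyme levels. […] Incubation was 30-60 min at 28°C, stopped with EDTA buffer. Read-out was % conversion.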

The nature of series [4]: Half life in Sprague-Dawley rat plasma at 1 mg/kg, iv by UPLC-MS/MS analysis. It counts as ADME, organism-based. The essentials:
as §1

The target in series [5] is Fibroblast growth factor receptor 1 (Homo sapiens, UniProt P11362). In words: Inhibition of FGFR1 (unknown origin) using FAM-labeled peptide as substrate preincubated for 5 to 10 mins followed by substrate/ATP addition measured after 30 to 60 mins by mobility shift assay. The procedure, abridged:
as §2

The nature of series [6]: Drug recovery in human liver microsomes at 1 uM measured after 30 mins by LC-MS/MS analysis. In kind it is ADME, microsome. Conditions: liver microsomes, read-out: Drug recovery. The essentials: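 Liver microsomes (0.5 mg/ml) were incubated with 1 µM compound at 37°C in 100 mM phosphate buffer pH 7.4 without NADPH for 30 min. Reactions were quenched with acetonitrile/tinidazole internal standard and analysed by LC-MS/MS. Recovery (%) was taken from the compound/internal standard peak area ratio.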

A further series addresses Ephrin type-B receptor 2 (Homo sapiens, UniProt P29323). In words: Inhibition of EPHB2 (unknown origin) using FAM-labeled peptide as substrate preincubated for 5 to 10 mins followed by substrate/ATP addition measured after 30 to 60 mins by mobility shift assay. The essentials:
as §2

The test system of series [7] is NCI-H1993. In words: Antitumor activity against human NCI-H1993 cells xenografted in BALB/c athymic nude mouse assessed as tumor growth inhibition at 0.1 mg/kg, po administered once daily for 3 weeks. It counts as functional. The settings on record: 504 h, read-out: TGI. The procedure, abridged:
(§3)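 BALB/c nude mice, 5-6 weeks old, kept under SPF conditions, received 7×10^6 NCI-H1993 cells s.c. in the right flank. At 150-250 mm³ they were sorted and randomized, n=7 per group, with vehicle controls. Dosing was oral, once daily for 3 weeks. […] Mean±SEM, Student's t-test.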
On the technique in general: In xenograft studies the graft and the host belong to different species.

The target of series [8] is T2, CYP2C9 (Homo sapiens, UniProt P11712). In words: Time dependent irreversible inhibition of CYP2C9 in human liver microsomes at 10 uM preincubated with compound followed by NADPH addition by LC-MS/MS analysis. It counts as ADME. The settings on record: liver microsomes. The essentials: (§4)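 HLM (0.2 mg/ml) with 10 µM compound were preincubated 0, 5, 10 or 20 min at 37°C with 1 mM NADPH or PBS. Substrate cocktail (halved concentrations) plus NADPH was then added for 10 min. Metabolites were measured by LC-MS/MS. Kobs is the slope of relative activity versus preincubation time.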

In the next series the target is CYP2D6 (Homo sapiens, UniProt P10635). In words: Time dependent irreversible inhibition of CYP2D6 in human liver microsomes at 10 uM preincubated with compound followed by NADPH addition by LC-MS/MS analysis. In kind it is ADME. The settings on record: liver microsomes. The procedure, abridged:
as §4

The target of series [9] is T2, CYP2C9. The experiment in a line: Reversible inhibition of CYP2C9 in human liver microsomes at 10 uM after 20 mins by in presence of NADPH LC-MS/MS analysis. Conditions: liver microsomes. In kind it is ADME.
The subject of series [10] is NCI-H1993. The experiment in a line: Antitumor activity against human NCI-H1993 cells xenografted in BALB/c athymic nude mouse assessed as tumor growth inhibition at 10 mg/kg, po administered once daily for 3 weeks. In kind it is functional. Conditions: 504 h, read-out: TGI. The essentials:
as §3

Series [11] in a line: AUC (0 to 24 hrs) in Sprague-Dawley rat plasma at 6 mg/kg, po by UPLC-MS/MS analysis. In kind it is ADME, organism-based. Details: dose 6 mg/kg, time < 24 hr, route oral. The essentials: as §1
Series [12] concerns the target Platelet-derived growth factor receptor beta (Homo sapiens, UniProt P09619). The experiment in a line: Inhibition of PDGFRbeta (unknown origin) using FAM-labeled peptide as substrate preincubated for 5 to 10 mins followed by substrate/ATP addition measured after 30 to 60 mins by mobility shift assay. The essentials: as §2
Series [13] relates to Mus musculus. In words: Toxicity in BALB/c athymic nude mouse xenografted with human SNU5 cells assessed as apparent toxicity parameters at 0.3 to 3 mg/kg, po administered once daily for 2 weeks. In kind it is organism-based. Conditions: in vivo, 336 h. The essentials: (§5)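 Female/male BALB/c nude mice (5-6 weeks, SPF). NCI-H1993 cells (7×10^6 in 140 µL) or SNU-5 cells (6×10^6 in 200 µL) injected s.c. into the right flank. Dosing started at mean tumour volume 150-250 mm³ (NCI-H1993) or 100-200 mm³ (SNU-5). Randomized, n = 7 (NCI-H1993) or 6 (SNU-5) per group. Oral dosing once daily; vehicle controls. Body weight and signs of toxicity monitored during treatment.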

In series [14] the test system is Mus musculus. In words: Toxicity in BALB/c athymic nude mouse xenografted with human SNU5 cells assessed as body weight loss at 0.3 to 3 mg/kg, po administered once daily for 2 weeks. In kind it is organism-based. The settings on record: in vivo, 336 h. The essentials:
as §5

T2 sequence (P11712 whole entry): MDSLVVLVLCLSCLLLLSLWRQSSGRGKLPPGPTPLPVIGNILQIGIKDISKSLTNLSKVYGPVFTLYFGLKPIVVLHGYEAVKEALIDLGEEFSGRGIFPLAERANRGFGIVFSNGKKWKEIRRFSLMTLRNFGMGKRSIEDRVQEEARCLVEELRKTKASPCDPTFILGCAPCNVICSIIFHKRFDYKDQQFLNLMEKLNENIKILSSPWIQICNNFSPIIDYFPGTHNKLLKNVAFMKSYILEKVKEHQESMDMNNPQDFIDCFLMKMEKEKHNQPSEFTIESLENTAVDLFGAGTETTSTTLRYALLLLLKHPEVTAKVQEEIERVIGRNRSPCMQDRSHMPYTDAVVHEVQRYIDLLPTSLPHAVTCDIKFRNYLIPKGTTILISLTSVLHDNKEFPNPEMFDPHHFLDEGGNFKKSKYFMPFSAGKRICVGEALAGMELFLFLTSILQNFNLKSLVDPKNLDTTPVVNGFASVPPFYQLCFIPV
Ephrin type-B receptor 2, sequence (P29323 whole entry): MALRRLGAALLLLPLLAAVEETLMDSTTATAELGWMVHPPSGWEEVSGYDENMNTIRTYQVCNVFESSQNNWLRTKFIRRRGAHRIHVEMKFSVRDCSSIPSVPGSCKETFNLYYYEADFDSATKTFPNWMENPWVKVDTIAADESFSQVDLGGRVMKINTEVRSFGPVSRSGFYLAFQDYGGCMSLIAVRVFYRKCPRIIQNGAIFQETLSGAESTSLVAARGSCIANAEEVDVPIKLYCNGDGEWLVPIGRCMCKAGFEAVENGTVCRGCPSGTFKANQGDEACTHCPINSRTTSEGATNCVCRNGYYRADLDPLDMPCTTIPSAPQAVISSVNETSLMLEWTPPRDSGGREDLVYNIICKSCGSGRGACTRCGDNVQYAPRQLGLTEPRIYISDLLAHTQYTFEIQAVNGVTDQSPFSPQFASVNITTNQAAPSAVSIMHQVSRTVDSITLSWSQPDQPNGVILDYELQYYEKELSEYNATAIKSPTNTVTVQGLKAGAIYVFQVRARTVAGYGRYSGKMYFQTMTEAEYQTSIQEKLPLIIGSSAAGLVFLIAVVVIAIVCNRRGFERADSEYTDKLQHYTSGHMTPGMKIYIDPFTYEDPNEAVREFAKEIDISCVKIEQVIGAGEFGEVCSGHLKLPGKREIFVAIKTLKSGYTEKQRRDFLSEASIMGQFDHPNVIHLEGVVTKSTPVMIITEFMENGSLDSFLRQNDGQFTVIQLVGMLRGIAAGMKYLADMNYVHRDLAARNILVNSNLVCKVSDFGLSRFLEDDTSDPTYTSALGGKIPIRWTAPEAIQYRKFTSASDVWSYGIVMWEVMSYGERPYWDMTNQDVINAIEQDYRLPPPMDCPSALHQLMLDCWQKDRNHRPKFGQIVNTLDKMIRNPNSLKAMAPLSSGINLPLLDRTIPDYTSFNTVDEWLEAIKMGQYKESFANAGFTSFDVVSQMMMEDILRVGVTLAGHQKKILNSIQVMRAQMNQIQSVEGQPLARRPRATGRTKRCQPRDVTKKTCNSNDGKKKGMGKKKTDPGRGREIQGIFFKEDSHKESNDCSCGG
CYP2D6, sequence (P10635 whole entry): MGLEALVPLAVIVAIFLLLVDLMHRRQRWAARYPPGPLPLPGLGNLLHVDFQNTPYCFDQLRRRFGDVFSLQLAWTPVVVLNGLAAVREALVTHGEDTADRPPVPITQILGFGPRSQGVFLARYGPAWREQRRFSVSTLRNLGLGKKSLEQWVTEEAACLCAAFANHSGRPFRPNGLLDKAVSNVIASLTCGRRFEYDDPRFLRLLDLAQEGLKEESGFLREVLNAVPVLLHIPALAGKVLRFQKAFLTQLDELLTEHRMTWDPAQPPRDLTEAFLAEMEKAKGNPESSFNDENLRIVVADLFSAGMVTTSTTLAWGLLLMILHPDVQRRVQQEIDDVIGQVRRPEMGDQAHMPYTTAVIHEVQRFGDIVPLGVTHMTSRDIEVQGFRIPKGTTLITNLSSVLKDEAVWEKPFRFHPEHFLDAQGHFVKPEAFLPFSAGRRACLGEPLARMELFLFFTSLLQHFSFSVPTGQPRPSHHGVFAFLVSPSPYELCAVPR
Receptor tyrosine-protein kinase erbB-4, sequence (Q15303 whole entry): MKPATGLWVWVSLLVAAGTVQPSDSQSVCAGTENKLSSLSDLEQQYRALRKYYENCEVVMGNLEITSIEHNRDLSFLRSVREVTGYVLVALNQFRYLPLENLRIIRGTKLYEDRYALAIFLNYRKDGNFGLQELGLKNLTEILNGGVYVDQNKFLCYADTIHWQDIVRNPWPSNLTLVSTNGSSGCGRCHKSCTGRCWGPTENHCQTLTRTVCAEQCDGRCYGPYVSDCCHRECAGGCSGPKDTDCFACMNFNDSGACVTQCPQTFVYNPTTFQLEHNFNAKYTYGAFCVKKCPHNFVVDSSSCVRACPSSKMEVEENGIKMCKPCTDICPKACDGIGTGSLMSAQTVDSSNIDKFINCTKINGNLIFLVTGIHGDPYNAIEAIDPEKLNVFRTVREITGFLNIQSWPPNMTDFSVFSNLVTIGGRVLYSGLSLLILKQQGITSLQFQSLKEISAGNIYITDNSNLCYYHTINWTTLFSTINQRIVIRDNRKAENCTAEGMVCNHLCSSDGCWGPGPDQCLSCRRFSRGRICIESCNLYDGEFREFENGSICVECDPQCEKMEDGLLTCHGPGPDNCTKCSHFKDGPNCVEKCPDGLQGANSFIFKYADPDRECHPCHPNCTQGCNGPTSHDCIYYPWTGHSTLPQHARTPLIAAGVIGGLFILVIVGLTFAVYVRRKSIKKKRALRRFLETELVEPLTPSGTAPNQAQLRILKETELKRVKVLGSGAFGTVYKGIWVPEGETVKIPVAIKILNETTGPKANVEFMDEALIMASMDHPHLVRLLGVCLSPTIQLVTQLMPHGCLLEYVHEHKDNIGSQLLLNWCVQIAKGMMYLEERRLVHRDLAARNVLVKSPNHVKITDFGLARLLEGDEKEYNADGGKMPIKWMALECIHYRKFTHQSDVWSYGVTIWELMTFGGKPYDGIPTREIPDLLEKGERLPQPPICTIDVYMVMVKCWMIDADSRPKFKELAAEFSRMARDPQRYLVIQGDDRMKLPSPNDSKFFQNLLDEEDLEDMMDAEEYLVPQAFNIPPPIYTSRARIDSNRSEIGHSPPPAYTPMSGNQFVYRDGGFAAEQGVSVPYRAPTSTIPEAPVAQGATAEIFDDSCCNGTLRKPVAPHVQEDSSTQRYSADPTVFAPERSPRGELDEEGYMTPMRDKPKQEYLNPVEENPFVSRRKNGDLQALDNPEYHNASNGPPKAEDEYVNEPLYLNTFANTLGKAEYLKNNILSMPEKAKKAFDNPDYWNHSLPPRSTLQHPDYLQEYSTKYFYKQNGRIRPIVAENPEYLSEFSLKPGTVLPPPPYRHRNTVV
Fibroblast growth factor receptor 1, sequence (P11362 whole entry): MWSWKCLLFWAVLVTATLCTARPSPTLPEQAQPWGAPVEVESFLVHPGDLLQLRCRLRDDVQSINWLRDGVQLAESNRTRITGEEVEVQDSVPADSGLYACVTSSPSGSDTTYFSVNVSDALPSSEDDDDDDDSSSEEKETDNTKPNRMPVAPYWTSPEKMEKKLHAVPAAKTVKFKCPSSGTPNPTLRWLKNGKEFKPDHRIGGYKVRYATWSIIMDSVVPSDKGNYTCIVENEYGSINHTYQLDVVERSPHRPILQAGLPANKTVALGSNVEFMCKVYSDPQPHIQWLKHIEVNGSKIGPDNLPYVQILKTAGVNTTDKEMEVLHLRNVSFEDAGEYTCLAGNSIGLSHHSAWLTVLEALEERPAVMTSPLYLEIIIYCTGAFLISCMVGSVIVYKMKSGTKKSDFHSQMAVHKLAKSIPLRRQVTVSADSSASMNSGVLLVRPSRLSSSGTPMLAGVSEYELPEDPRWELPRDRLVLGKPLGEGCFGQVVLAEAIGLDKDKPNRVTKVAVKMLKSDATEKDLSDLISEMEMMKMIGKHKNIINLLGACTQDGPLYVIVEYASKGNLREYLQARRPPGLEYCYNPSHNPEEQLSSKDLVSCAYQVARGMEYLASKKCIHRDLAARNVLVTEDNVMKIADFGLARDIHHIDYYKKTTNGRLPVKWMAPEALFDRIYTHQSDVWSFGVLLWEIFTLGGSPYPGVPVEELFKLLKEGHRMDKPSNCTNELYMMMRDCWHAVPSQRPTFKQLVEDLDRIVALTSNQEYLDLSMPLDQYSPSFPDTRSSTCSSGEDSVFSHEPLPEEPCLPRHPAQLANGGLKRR

Broadly, the inhibition is how much of the control response was suppressed. Broadly, the Cmax is the peak of the concentration-time curve. One may read the IC50 as the point on the concentration scale where inhibition reaches its midpoint. What is called half-life is the time needed for the level to fall by half in the phase considered. The AUC(0-t) is the area under the concentration-time curve up to a stated or last time point. Lower therefore signals less exposure. As to `CC(c1cc2cc(-c3cnn(C)c3)cnc2cc1F)n1nnc2ncc(-c3cnn(CCO)c3)nc21` (stereo in doubt; 14), the inhibition at 20 min, 10 µM at CYP1A2 and on CYP2C9 [9] was less than 50% throughout. This molecule also came in with a Cmax in series [1] of 135 ng/mL. In addition, the IC50 in [2] is 0.6 nM; in [3], greater than 30 µM; in series [5] it was greater than 30 µM; on Ephrin type-B receptor 2, greater than 30 µM; in [12] it was greater than 30 µM. This molecule also gave a half-life in series [4] of 222 min. In addition, in series [6], the remaining at 0.5 h, 1 µM turned out to be 95%. Moreover, the inhibition in vivo at 0.1 mg/kg in the series on NCI-H1993 [7] stood at 55.5%. The inhibition at 10 µM on CYP2C9 [8] and on CYP2D6 was less than 50% each time. In the series on NCI-H1993 [10], the inhibition in vivo at 10 mg/kg is 90.8%. For the same molecule, in series [11], the AUC(0-t) at 24 h stood at 1250 ng·h/mL. The Activity entry in the series with Mus musculus [13] and in the series on Mus musculus [14] was “Non-Toxic” throughout.
